These results are taken from ChEMBL document CHEMBL1143109, “Discovery of novel orally active ureido NPY Y5 receptor antagonists” (Bioorg Med Chem Lett, 2008).

A short description of data set [1]: Bioavailability in Beagle dog. The note with it: in vivo. The class given is ADME, organism-based, Canis lupus familiaris.
The target of data set [2] is Sodium-dependent noradrenaline transporter (Homo sapiens) (UniProt P23975). Kind of data set: Inhibition of norepinephrine transporter at 10 uM. The method in brief: (§1)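 Counterscreen panel of 60 receptors, enzymes and ion channels; inhibition of binding measured at 10 µM.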
Chain of Sodium-dependent noradrenaline transporter (Homo sapiens) (P23975 whole entry): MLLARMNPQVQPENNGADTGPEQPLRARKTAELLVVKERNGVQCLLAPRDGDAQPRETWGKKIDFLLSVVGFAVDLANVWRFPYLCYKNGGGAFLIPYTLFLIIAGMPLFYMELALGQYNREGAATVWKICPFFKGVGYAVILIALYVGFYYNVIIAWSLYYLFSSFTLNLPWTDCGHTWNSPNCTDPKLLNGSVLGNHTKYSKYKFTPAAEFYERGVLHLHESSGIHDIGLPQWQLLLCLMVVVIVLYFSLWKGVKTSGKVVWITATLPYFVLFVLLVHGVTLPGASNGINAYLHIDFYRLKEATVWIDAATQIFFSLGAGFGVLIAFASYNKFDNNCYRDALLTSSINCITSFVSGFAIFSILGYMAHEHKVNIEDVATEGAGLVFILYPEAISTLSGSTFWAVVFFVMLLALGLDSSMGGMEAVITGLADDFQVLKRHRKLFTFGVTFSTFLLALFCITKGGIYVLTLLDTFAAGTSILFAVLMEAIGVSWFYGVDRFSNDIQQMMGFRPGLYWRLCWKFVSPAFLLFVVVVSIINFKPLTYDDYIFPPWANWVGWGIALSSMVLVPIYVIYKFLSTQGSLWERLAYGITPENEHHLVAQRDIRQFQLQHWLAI
Data set [3] concerns the target Neuropeptide Y receptor type 5 (Homo sapiens, UniProt Q15761). The data set is described as follows: Displacement of [125]PYY from human chimeric NPY Y5 receptor expressed in CHOK1 cells. Format: cell-based. The note with it: cho-k1. The method in brief: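 Binding to human chimeric Y5 receptor expressed in CHO-K1 cells; Ki values are the average of two determinations.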

Data set [4] has as its target T1, 5-hydroxytryptamine receptor 2C (Homo sapiens) (UniProt P28335).
T1 sequence (whole entry): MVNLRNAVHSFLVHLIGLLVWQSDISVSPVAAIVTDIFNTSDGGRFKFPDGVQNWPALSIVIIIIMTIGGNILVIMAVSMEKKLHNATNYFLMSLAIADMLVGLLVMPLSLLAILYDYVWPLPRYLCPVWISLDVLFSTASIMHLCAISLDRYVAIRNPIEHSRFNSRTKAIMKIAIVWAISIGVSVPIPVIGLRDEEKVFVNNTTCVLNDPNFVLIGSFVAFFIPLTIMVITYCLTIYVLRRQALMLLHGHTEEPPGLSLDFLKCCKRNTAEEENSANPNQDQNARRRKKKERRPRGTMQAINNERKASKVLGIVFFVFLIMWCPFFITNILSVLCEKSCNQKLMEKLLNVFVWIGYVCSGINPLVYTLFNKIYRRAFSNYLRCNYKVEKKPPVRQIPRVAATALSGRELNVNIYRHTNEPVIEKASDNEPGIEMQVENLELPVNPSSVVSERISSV
Kind of data set: Inhibition of 5HT2C receptor at 10 uM. The method in brief: as §1

The next data set relates to Rattus norvegicus. Kind of data set: Decrease in adipose mass in po dosed Sprague-Dawley DIO rat after 28 days. Format: functional, organism-based. The method in brief: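 DIO rats weighing 700–800 g at start, n = 12/group, food and water ad libitum. Compound admixed into low fat diet for 28 days; delivered doses (1, 3 or 10 mg/kg/day) calculated from food consumption. Body composition by DEXA scanning, expressed as percent change from day 0 baseline; average plasma levels taken at the 10 mg/kg/day dose.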

For data set [5], the target named is 5-hydroxytryptamine receptor 5A (Homo sapiens) (UniProt P47898). Kind of data set: Inhibition of 5HT5A receptor at 10 uM. The method in brief: as §1
Chain of 5-hydroxytryptamine receptor 5A (Homo sapiens) (P47898 whole entry): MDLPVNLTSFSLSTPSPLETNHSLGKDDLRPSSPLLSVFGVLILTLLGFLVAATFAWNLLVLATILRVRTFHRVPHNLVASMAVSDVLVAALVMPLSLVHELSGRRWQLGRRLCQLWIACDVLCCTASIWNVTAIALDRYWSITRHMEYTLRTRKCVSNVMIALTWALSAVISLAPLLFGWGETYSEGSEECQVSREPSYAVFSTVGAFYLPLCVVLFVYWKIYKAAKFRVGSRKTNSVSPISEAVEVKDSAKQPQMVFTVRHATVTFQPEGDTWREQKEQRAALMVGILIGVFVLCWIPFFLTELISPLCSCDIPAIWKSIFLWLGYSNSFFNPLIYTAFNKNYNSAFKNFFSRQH
The target in data set [6] is 5-hydroxytryptamine receptor 2B (Homo sapiens) (UniProt P41595). The data set is described as follows: Inhibition of 5HT2B receptor at 10 uM. The method in brief:
as §1

The term bioavailability denotes dose-corrected exposure relative to a reference, in per cent. Broadly, the inhibition is the change of the read-out against control, counted positive when it falls. A higher inhibition goes with a response far below the control. By Ki is commonly meant the equilibrium dissociation constant of an inhibitor or competing ligand from its target. The low end stands for a stronger hold on the target, the high end for a looser hold on the target.

Chain of Neuropeptide Y receptor type 5 (Q15761 whole entry, looked up): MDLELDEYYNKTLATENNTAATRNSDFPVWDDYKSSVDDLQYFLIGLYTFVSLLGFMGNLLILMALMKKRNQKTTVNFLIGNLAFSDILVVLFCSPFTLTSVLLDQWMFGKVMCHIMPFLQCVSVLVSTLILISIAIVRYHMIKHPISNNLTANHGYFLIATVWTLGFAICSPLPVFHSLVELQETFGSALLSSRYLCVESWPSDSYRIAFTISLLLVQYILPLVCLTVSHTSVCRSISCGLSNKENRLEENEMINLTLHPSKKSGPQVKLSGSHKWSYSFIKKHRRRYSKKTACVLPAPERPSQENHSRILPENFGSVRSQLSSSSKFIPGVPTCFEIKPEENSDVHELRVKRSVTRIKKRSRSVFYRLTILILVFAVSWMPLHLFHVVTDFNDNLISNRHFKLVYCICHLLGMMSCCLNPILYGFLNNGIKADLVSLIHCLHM
Chain of 5-hydroxytryptamine receptor 2B (Homo sapiens) (P41595 whole entry): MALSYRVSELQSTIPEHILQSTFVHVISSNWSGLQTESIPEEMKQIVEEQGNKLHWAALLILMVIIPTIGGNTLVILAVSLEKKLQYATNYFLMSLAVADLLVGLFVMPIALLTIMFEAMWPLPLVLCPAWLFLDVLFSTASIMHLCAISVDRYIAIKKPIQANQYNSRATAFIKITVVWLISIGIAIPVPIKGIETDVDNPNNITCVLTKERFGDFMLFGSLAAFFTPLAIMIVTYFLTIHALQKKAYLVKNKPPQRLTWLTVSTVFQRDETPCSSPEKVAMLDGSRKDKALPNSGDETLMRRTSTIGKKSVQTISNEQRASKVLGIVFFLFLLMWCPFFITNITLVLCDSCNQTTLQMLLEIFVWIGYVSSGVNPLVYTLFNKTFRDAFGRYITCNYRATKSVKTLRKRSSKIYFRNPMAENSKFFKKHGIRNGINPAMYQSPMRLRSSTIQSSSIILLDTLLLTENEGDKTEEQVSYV

Turning to `CC(=O)N1CCC(N(C)C(=O)N[C@H]2CC[C@H](c3cc(F)cc(F)c3)CC2)CC1`, the bioavailability in data set [1] is 94%. The inhibition in data set [2], in data set [4], in data set [5] and in data set [6] was less than 10% in each case. In data set [3], this compound returned an inhibitory constant (Ki) of 1.8 nM. Besides, the Activity result in the data set on Rattus norvegicus was “Dose-dependent effect”.
